Laboratory results as given in the EternaBench riboswitch data.

System: MS2 coat protein
Assay: apparent Kd, MS2 coat protein; higher = weaker binding; RNA-MaP array; FMN 200 µM where present
Method in brief: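 Stalled E. coli RNA polymerase transcribed each design on Illumina sequencing-chip clusters. The clusters were titrated with SNAP-549-labelled MS2 coat protein, starting at 0.7 or 1.5 nM and doubling up to 3 µM, first without ligand and then with constant ligand, in 100 mM Tris-HCl pH 7.5, 80 mM KCl, 4 mM MgCl2, BSA, DTT, yeast tRNA and Tween-20. Green signal was normalised to red-channel RNA signal and to the control-cluster median Fmax. The apparent Kd is the median of filtered binding-curve fits made for each cluster.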

[1] = designed as: OFF switch for flavin mononucleotide, no ligand
[2] = ligand present: flavin mononucleotide, designed as: OFF switch for flavin mononucleotide
[3] = designed as: ON switch for flavin mononucleotide, no ligand
[4] = ligand present: flavin mononucleotide, designed as: ON switch for flavin mononucleotide

UGAUAGGACAGAGGAUAUACGUGCUGGAGAUACUAGCAAAGUAUCUUGACAUGAGGAUCACCCAUGUAGAAGGCUGUCCUAUCU
apparent Kd [1]: 16.9 nM | apparent Kd [2]: 89.2 nM

GUAGCAUACAGAGGAUAUUCAAACCACAAAAGUGGACAUGAGGAUCACCCAUGUGGCGAAAGCCGGGAGAAGGCUGAAUGCUAC
apparent Kd [3]: 15.9 nM | apparent Kd [4]: 14.3 nM

AGGAGACAUGAGGAUCACCCAUGUGCACGUGGAGGAGGAUAUGCUAGUAGAAGAUAGAAAGCAGAAGGCCUAAGAA
apparent Kd [3]: 69.2 nM | apparent Kd [4]: 80.5 nM

UUCAUCGAUGAAGGAUAUCUAUGUCCAACAUGAGGAUCACCCAUGUUGAGGAUUACCUAUGUGUAGGAGAAGGUCAAUAUGACU
apparent Kd [3]: 7.03 nM | apparent Kd [4]: 6.39 nM

GUAAUAAAGAUCCAAUUAUACAACAUGAGGAUCACCCAUGUGCAGGAUAUCGUGUGUUUUUUAUUCGAGAAGGGCAAAUUCAUU
apparent Kd [1]: 51.9 nM | apparent Kd [2]: 146 nM

GGUGUGAGGCAGGAUAUGCUAUAUGUUAGUAAUGCAGAAGGGUCUACAUGAGGAUCACCCAUGUGUGCGGUUGA
apparent Kd [1]: 90.5 nM | apparent Kd [2]: 394 nM

GGGCCCGGAGGAUAUACAAUUUUGGGCCGAAAGGCCCGGGUACAUGAGGAUCACCCAUGUAGAAGGCCGGGUUU
apparent Kd [1]: 31.9 nM | apparent Kd [2]: 311 nM

GAAUUAUUGAUCCAAUUUUACAACAUGAGGAUCACCCAUGUGCAGGAUAUCGUGUGUUUUAUAUUCGAGAAGGGCAAGAACUUU
apparent Kd [1]: 141 nM | apparent Kd [2]: 300 nM

AACAUGAGGAUCACCCAUGUCCCACCAGAAGGCUGGCGGUGGUGGUAAAGGCCACGACAAAUAACAGAGGAUAUGGUGAAUGCA
apparent Kd [3]: 84.6 nM | apparent Kd [4]: 18.8 nM

CAGCUCUGAGGAUAUCCAUCCUCCUACAUGAGGAUCACCCAUGUUUCCCUCUGGGUUUUCGGAGAAGGCAGUUUUU
apparent Kd [1]: 248 nM | apparent Kd [2]: 425 nM

AACGACUUAGGAUAUACAUGAGGAUCACCCAUGUUCAAAUCGUGGGUCAGGUGAGAAGGUAGAAGGAAGUCACU
apparent Kd [1]: 33.6 nM | apparent Kd [2]: 93.7 nM

GGUCGGAAUUUCGACGGCCUGAGGGAGGAUAUACAAGGCCGGCGUCGCACAUGAGGAUCACCCAUGUAGAAGGCCCAAGGCCUG
apparent Kd [1]: 6 nM | apparent Kd [2]: 7.2 nM

AGUCAUACAGGAUAUACAUGAGGAUCACCCAUGUAAAUCCUAAAAAGAAAAACCUCUUGUAGAAGGGUAUGACA
apparent Kd [1]: 14.3 nM | apparent Kd [2]: 16.3 nM

GGAUCGAAUGUGAGGAUAUGCUGGUCCUUGGAUCAGCAGAAGGCACAUGAGGAUCACCCAUGUGUUCCCGGUCC
apparent Kd [1]: 79.5 nM | apparent Kd [2]: 716 nM

AUAAAUCAUGUAGGAUAUGCGUGGCGAAGCUAUGCAGAAGGACAUGAGGAUCACCCAUGUCAUUCCGUCUGCGUACAGACGGAA
apparent Kd [1]: 34.5 nM | apparent Kd [2]: 308 nM

GGUUGUCAUCGUCAUCCUUUCUGUACAUGAGGAUCACCCAUGUAGGAUAUGCUGCUCUCGGUGUGGCAGAAGGGCGUGUGUGUU
apparent Kd [1]: 40.5 nM | apparent Kd [2]: 50.2 nM

GAAUUCGCAUGAGGAUAUGCACUCAUUUCAUGUGCAGAAGGUAUAUCAUUAGACAUGAGGAUCACCCAUGUAUUGGUCAUUAAA
apparent Kd [3]: 15.8 nM | apparent Kd [4]: 13.9 nM

ACUCUACAUGAGGAUCACCCAUGUCGAGCCCAUCAAGGAUAUGGGUCUUGAUCGCGGGUGCCAGAAGGUGAUGGUU
apparent Kd [3]: 43.9 nM | apparent Kd [4]: 47.1 nM

AGCUGUGGCCGAGGAUAUCUGUUCCAUAUAACCGAAAUAUAAUCGGACAUGAGGAUCACCCAUGUAGAGAAGGCGGUCUCAGCA
apparent Kd [1]: 22.7 nM | apparent Kd [2]: 24.8 nM

UUAAAUCAUGUAGGAUAUGCAUGGCGAAGCUACGCAGAAGGACAUGAGGAUCACCCAUGUUAUAGGUACCCAGUUCGGUGCCAA
apparent Kd [1]: 115 nM | apparent Kd [2]: 200 nM

UGUUUUCAUGUAGGAUAUGCUUGUCGUAGAUACGCAGAAGGACAUGAGGAUCACCCAUGUUAAUGCGACAGAUUUUAGUUUCUU
apparent Kd [1]: 19.6 nM | apparent Kd [2]: 62 nM

UACGCCUAGGAGAAGGGCCCACUAUAGGGUAAAUGCUGUUCUCACAUGAGGAUCACCCAUGUGCGGCAGGAUAUCCACGCGUAC
apparent Kd [1]: 8.25 nM | apparent Kd [2]: 39 nM

GGAUCGUAUGUCAGGAUAUACCACUGGAUACAGUGGUAGAAGGGACAUGAGGAUCACCCAUGUUCUAUCGAUCC
apparent Kd [1]: 15.9 nM | apparent Kd [2]: 20.4 nM

GUAGCAUACCGAGGAUAUUCUUACCGGAAACGGACAUGAGGAUCACCCAUGUGGCGAAAGCCUUUGGAGAAGGCGGAAUGCUAC
apparent Kd [3]: 12.4 nM | apparent Kd [4]: 12.4 nM

GUCGGCUCGUGAGGAUAUACAACACUGCUUCGGCAGUGUAUUAAGAUCACAUGAGGAUCACCCAUGUAGAAGGCACGAGCUGAU
apparent Kd [1]: 13.8 nM | apparent Kd [2]: 221 nM

GCCCGGGCAGGAUAUGCCCGGGCGCACAUGAGGAUCACCCAUGUGGCCCUGUGCCGUCCGGCAGAAGGGCCCGGGC
apparent Kd [1]: 90.1 nM | apparent Kd [2]: 87.4 nM

GAGCGGGAAACAUGAGGAUCACCCAUGUAAUAAGUCCUCAAGUAGGAUAUGCACACGAGAAGUGUGCAGAAGGGCUACCCGGUC
apparent Kd [1]: 20.9 nM | apparent Kd [2]: 28.8 nM
